# Screening results: PubChem BioAssay, Broad Institute
# This is a sample that favours compounds with a hit; in the whole collection about 3.5% have one here.
# esBAF inh: Bmi1 luciferase reporter increase in mESCs, primary screen, esBAF inhibitor project, mouse ES cells, Bmi1 luciferase knock-in, single point; 24 h; 100% = twice the neutral-well signal; reporter increase, % at 12.5 µM; 2% of 350,000 active; AID 602393, 2012; in the data active = activation above about 40%; inconclusive = no clear call, values can overlap the other calls;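 note: 0% = median of the plate's neutral control wells and 100% = double that signal; a rise in the Bmi1 reporter signal indicates esBAF inhibition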
# Env fusion inh: inhibitors of HIV-1 Env-driven cell-cell fusion, primary screen, HeLa-JRFL effector, CEM21 target cells, luciferase | AID 651610, 2012 | inhibition, % at 12.3 µM | 1.1% of 360,000 active;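 active = mean replicate inhibition score of at least 50 and every replicate individually at or above 50; inconclusive = only one of the two criteria met; inactive = mean below 50 and not all replicates reaching 50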;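 note: 0% = plate neutral controls and 100% = maraviroc near 300 nM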
# MITF TRPM1 HTS: activators of MITF-driven TRPM1 promoter reporter, primary screen, cell-based, SK-MEL-5, luciferase, single point | AID 588334, 2011 | SK-MEL-5 TRPM1-promoter luciferase, 24 h; % of positive control, neutral wells = 0 | 0.75% of 300,000 active | activation, % at 12.5 µM;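 active = mean activation of at least 80% with every replicate also reaching 80%; inconclusive = mean reaches 80% but some replicate falls short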;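 note: 0% = neutral control wells and 100% = parthenolide positive control wells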
# Cneo AK release: Cryptococcus neoformans cell lysis inducers, primary screen, AK release luminescence, single concentration | C. neoformans lysis, adenylate kinase release luminescence, 4 h; normalised: neutral wells 0, clomiphene wells 100 | lysis activity, % at 15 µM | 0.2% of 360,000 active;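 active = mean lysis activity across replicates of at least 80%, whatever share of replicates individually reach that level; inactive = mean lysis activity below 80%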
#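 Material: C. neoformans cells; Schedule: 4 h static compound exposure, 37 °C, read 1 h post-reagent; Measured by: adenylate kinase release luminescence; Read-out: signal increase indicating cell lysis; Controls: Clomiphene as positive lysis control.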
# Wnt bcat act: Wnt/beta-catenin pathway activators, primary screen, cell-based, plate reader, single point. 1.2% of 300,000 active. activation, % at 9.35 µM. Wnt/beta-catenin reporter cell assay, activator; in the data active = activation above about 30%, passing the limit was not always enough; inconclusive = no clear call, values can overlap the other calls;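 note: 0% = neutral control wells and 100% = positive control wells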
# ERAP1 HTS inh: human ERAP1 aminopeptidase inhibitors, primary screen, biochemical, single point, plate reader | 0.15% of 340,000 active | inhibition, % at 10.7 µM | Endoplasmic reticulum aminopeptidase 1 (Homo sapiens), Q9NZ08 | recombinant ERAP1, Leu-AMC fluorescence, 60 min;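 active = mean replicate inhibition of at least 30%, or all replicates individually reaching that 30% level; inactive = mean below 30% and not every replicate reaching it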;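 note: 0% = neutral control wells and 100% = L-leucinethiol positive control wells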
# Target sequence (Q9NZ08 whole entry, looked up): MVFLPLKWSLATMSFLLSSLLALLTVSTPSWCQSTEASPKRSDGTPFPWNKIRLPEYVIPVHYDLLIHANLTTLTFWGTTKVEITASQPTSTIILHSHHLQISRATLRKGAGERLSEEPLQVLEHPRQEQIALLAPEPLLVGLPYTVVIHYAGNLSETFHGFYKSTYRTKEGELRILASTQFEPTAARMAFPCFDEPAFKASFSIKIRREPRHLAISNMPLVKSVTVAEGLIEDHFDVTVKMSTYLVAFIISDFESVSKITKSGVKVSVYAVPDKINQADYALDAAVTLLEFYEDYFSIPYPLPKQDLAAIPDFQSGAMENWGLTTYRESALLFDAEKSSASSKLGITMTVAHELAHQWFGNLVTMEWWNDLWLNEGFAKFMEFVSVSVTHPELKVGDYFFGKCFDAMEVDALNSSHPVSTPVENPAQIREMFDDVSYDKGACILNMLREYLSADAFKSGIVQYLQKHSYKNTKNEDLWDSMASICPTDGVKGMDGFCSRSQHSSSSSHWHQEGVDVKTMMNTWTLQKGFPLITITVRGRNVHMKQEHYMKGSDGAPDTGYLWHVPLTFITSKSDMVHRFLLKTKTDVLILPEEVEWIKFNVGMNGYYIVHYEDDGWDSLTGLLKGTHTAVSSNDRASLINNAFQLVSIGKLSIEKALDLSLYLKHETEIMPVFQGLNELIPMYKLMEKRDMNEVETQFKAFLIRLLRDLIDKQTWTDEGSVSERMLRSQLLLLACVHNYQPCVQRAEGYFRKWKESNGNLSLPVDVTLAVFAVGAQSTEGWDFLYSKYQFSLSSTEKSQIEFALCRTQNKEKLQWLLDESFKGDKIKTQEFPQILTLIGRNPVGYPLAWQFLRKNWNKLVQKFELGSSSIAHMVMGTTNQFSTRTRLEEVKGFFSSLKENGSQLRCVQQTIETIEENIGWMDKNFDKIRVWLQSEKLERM
# Numbers without * were called inactive; ? = inconclusive; nt = no result shown; ! = not active in a repeat; [ ] = another dose, or the depositor's remark.
SMILES,esBAF inh,Env fusion inh,MITF TRPM1 HTS,Cneo AK release,Wnt bcat act,ERAP1 HTS inh
CCOC(=O)/C=C1\Nc2ccccc2SC1=O,-10,113*,nt,-2,22,nt
COc1ccc(/C=N/Nc2nncc3ccccc23)cc1,-37,-52,1,-7,nt,9
CCOC(=O)c1c[nH]n(-c2ccccc2)c1=O,18,-1,2,nt,-1,nt
CC(C)=C1C2CCC1C(C(=O)NCc1ccccc1)C2C(=O)O (stereo unspecified),2,67*,7,-1,nt,nt
CC(=O)Nc1nc(-c2ccccc2)nc(C)c1C(C)=O,-2,nt,-7,1,nt,nt
C(#Cc1ccccc1)Cn1nnc2ccccc21,60*,nt,86*,13,nt,nt
COc1ccccc1C(=O)Nc1ccc2c(c1)C(=O)N(C)C[C@H](OC)[C@H](C)CN[C@H](C)CO2,2,4[16.7 µM],nt,1,nt,-2
CN1CCN(C(=O)C[C@@H]2CC[C@H]3[C@@H](COC[C@H](O)CN3Cc3cccc(F)c3)O2)CC1,-8,7[16.7 µM],nt,41,nt,-1
Nc1sc(-c2ccccc2)cc1C(=O)N/N=C/c1ccc(Cl)cc1,nt,13,nt,-5,3,1
COc1ccc(C(=O)n2nc(C)cc2Nc2ccccc2)cc1,55*,nt,17,1,nt,nt
COc1ccc(-c2nc3c4ccccc4ccn3c2Cc2ccccc2)cc1OC,45*,-29,nt,1,6,-1
COc1ccc2c(c1)C(=NNc1ccc(C(=O)O)cc1)c1cc(OC)ccc1-2,8,-42,12,-1,7,3
O=C(CN1C(=O)CCC1=O)Nc1nc(-c2ccccn2)cs1,-3,1,0,-1,-1,nt
c1ccc(CSc2ccc(-c3ccco3)nn2)cc1,nt,-61,44,nt,52*,nt
COc1ccc(CNc2ccc(-c3ccc(OC)cc3)nn2)cc1,45*,-119,44,0,nt,nt
COCc1cccc(-c2csc(C(O)c3cccc(OC)c3)n2)c1 (stereo unspecified),11,17,nt,-1,5,0
Cc1cc(C(=O)Nc2cccc3c2O[C@H](CN(C)S(=O)(=O)c2ccccc2)[C@H](C)CN([C@H](C)CO)C3=O)n(C)n1,-12,-5[16.7 µM],nt,90*,nt,-5
O=C(NN1C(=O)C2C3c4ccccc4C(c4ccccc43)C2C1=O)C1CC1 (stereo unspecified),nt,-8,-5,nt,51*,1
Cc1ccc(C(=O)CCNc2ccccc2)o1,52*,nt,18,2,nt,nt
Cc1c(C(=O)N2CCN(C(=O)c3ccccc3)CC2)oc2ccc(F)cc12,-3,-10,-20,1,3,4
Cc1[nH]nc(N=CC2=C(O)CC(C)(C)CC2=O)c1-c1ccccc1,45*,?,23,-3,-4,1
O=C(c1ccccc1)c1cccc(C(=O)c2ccccc2)c1,10,nt,18,1,nt,nt
COC(=O)c1ccc2c(=O)[nH]c(CSc3nc(-c4ccc(F)cc4)cs3)nc2c1,nt,1,-7,nt,0,nt
COc1ccc2oc(=N)c(C(=O)Nc3ccc(Cl)cc3)cc2c1,23,-8,nt,-4,2,0
CC(C)[C@H](C)NC(=O)N(C)C[C@@H]1OCc2ccccc2-c2c(n(C)c3ccccc23)C(=O)N([C@H](C)CO)C[C@H]1C,9,nt,nt,46,nt,0
SMILES,esBAF inh,Env fusion inh,MITF TRPM1 HTS,Cneo AK release,Wnt bcat act,ERAP1 HTS inh
C/C(=N/O)c1cccc(N2Cc3ccccc3C2)c1,63*,-39,9,0,9,3
C[C@@H]1CCCCO[C@@H](CN(C)C(=O)Nc2ccc(F)cc2)[C@H](C)CN([C@@H](C)CO)C(=O)c2cc(NC(=O)C3CCCCC3)ccc2O1,3,-23[16.7 µM],nt,0,nt,2
O=C(N/N=C/c1ccccc1)c1cccc2ccccc12,nt,-7,-1,nt,-1,-1
COc1ccccc1CNc1nc(NCCOc2ccccc2Cl)c2sccc2n1,1,72*,nt,6,-6,2
COCC1CC(c2ccccc2)OC(c2ccc(NC(=O)CCCCCCC(=O)O)cc2)O1 (stereo unspecified),nt,-4[16.7 µM],nt,4,nt,1
O=C(c1cc2cc(Br)ccc2o1)N1CCCCC1,49*,-36,30,-8,16,1
O=C(NC1CCCC1)N1CCCCN2[C@H](CO)[C@H](c3ccc(-c4cncnc4)cc3)[C@H]2C1,nt,nt,nt,-3,nt,0
COc1cc(CN(C(=O)c2cc3ccccc3oc2=O)C2CCS(=O)(=O)C2)cc(OC)c1OC (stereo unspecified),33,-2,14,4,2,2
O=C(Nc1cccc(F)c1)Nc1ccc(Cl)cn1,32,-20,74,-1,14,-3
CN(C)CC(=O)Nc1ccc2c(c1)[C@@H]1C[C@@H](CC(=O)NCc3cccc(F)c3)O[C@H](CO)[C@@H]1O2,-2,2[16.7 µM],nt,0,nt,-1
O=C(O)c1ccc(-c2nc(-c3ccc(Cl)cc3Cl)cs2)cc1,60*,-33,?,-6,4,1
CCC(=O)N1CC2(C1)[C@H](c1ccccc1)[C@@H](CO)N2C(=O)NC(C)C,nt,nt,nt,nt,nt,3
COc1ccc(-c2cn[nH]c2N)c(OC)c1,-2,81*,1,1,nt,nt
CCCc1cc(C(=O)NCc2ccc(OC)cc2)no1,38,85*,nt,0,7,4
